This is a sample that favours compounds with a hit; in the whole collection about 1.7% have one here.
HCV NS3 hel inh = HCV NS3 helicase inhibition; NS3 helicase DNA unwinding, Cy5 molecular beacon fluorescence; inhibition, % at 10.9 µM; hit rate 0.56% among 290,000;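 active = inhibition above the mean of all tested compounds plus 3 SD, set per campaign, cut at about 35% in these data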;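 note: 0% = DMSO wells and 100% = thioflavine S control wells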
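Material: hepatitis C virus NS3 helicase domain fragment enzyme; measured by: Cy5 fluorescence, 0 and 60 min reads; control set: DMSO and thioflavine S; incubation: 60 min unwinding reaction at 25 °C after ATP addition; read-out basis: % inhibition from 60/0 min fluorescence ratio, DMSO 0%, thioflavine S 100%; repeats: singlicate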
EBV gp42 block = inhibitors of Epstein-Barr virus glycoprotein 42; AID 1085; Q1HVG2; inhibition, % (tested at 21.74 µM); Fluorescence polarization binding assay, mP read-out; hit rate 0.42% among 220,000; in the data active = inhibition above about 50%
Target sequence (Q1HVG2 whole entry, looked up): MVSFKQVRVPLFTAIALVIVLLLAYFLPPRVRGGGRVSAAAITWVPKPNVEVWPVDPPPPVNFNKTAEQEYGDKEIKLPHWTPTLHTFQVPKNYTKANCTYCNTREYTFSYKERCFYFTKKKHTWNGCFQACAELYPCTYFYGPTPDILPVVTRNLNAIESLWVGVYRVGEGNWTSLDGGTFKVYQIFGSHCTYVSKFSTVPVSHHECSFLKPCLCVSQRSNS
MEX-5 binding = C. elegans MEX-5 TCR-2 RNA binding activity. Q9XUB2. MEX-5/FITC-TCR2 RNA binding, fluorescence polarization; active compounds read low. activity score (negative = inhibition of binding), % at 10 µM. hit rate 0.38% among 300,000;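 active = inhibition past about -25% in most replicates, and total fluorescence under double the plate's negative control median, limit read from the data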;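 note: 0% = DMSO and -100% = 5 µM competing unlabeled TCR2 RNA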
Target sequence (Q9XUB2 whole entry, looked up): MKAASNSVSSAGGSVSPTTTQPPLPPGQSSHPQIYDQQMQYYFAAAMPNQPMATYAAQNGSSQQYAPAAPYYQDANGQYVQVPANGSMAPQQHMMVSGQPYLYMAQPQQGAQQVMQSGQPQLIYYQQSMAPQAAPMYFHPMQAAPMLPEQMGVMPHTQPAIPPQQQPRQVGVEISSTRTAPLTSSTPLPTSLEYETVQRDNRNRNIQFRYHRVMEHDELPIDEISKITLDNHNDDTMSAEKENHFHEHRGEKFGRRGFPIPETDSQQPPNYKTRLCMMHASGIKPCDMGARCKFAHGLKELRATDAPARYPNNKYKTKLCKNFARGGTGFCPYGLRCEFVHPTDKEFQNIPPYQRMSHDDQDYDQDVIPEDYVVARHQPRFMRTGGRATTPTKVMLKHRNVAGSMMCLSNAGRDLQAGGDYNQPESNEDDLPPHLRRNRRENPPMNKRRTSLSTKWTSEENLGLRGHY
core dimer inh = blocks dimerization of HCV core protein. TR-FRET GST/Flag-core106 dimerization, 1536-well. inhibition, % at 5 µM. hit rate 0.33% among 300,000. AID 1899;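 active = inhibition above the mean of all tested compounds plus 3 SD, set per screening campaign, cut at about 45% in these data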
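Assay system: Tagged HCV core106 pair (GST and Flag) | Buffer or medium: KF-containing HEPES buffer, pH 7.45, DTT, CHAPS, BSA | Also added: Eu donor and XL665 acceptor anti-tag antibodies | Dosing: One concentration, 5 µM, in 0.5% DMSO | Timing: 4 h at 22.5 °C | Technique: TR-FRET 671 and 617 nm emission | Repeats: Singlicate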
EBNA-1 inh = blocks EBNA-1 binding to DNA; EBNA-1 DNA binding, fluorescence polarization; inhibition, % at 14.8 µM; hit rate 0.34% among 300,000; AID 1950; in the data active = inhibition above about 28%
ZTA counter = blocks Epstein-Barr virus ZTA, an EBNA-1 counter-screen. P03206. ZTA-DNA binding, fluorescence polarization. inhibition, % at 11 µM. hit rate 0.15% among 320,000; in the data active = inhibition above about 33%
NS3 helicase cf = HCV NS3 helicase inhibition, confirmation assay; inhibition, % at 10.9 µM; hit rate 31% among 1,600; NS3 helicase DNA unwinding, Cy5 molecular beacon fluorescence; shares compounds with HCV NS3 hel inh;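 active = inhibition above the mean of all tested compounds plus 3 SD, cutoff set per campaign, cut at about 36% in these data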
FID counter trip = displaces DNA intercalator in HCV helicase counter-screen. shares compounds with HCV NS3 hel inh. inhibition, % at 7.9 µM. DNA fluorescent intercalator displacement, fluorescence. hit rate 4% among 1,600. AID 1945; in the data active = inhibition above about 37%;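 note: 0% = vehicle and 100% = reference compound; higher means more displacement of ethidium bromide from the DNA hairpin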
* hit, by the source's call.

`CN(C(=O)c1cc(COc2ccc(F)c(F)c2)on1)C1CCOC1` (stereo unspecified) gave HCV NS3 hel inh 4.7, MEX-5 binding -3.3, core dimer inh -0.6, EBNA-1 inh -0.2 and ZTA counter -0.3.
Screening O=C(C1=C(O)C(=O)N(CC2CCCO2)C1c1ccc(Cl)cc1Cl)c1ccco1 (stereo unspecified) returned HCV NS3 hel inh 67.6*, MEX-5 binding 0.8, core dimer inh -1.4, EBNA-1 inh 2.1, ZTA counter 13.6, NS3 helicase cf -3.0 and FID counter trip -21.1.
For O=C(O)c1ncc(Cl)c(Cl)c1Cl the results were HCV NS3 hel inh 1.0, EBV gp42 block -5.7, MEX-5 binding -2.8, core dimer inh 0.0, EBNA-1 inh 0.5 and ZTA counter -6.2.
For O=C(/C=C/c1ccco1)NC(=S)Nc1cc(-c2nc3ccccc3s2)ccc1Cl the results were HCV NS3 hel inh 13.4, EBV gp42 block -17.0, core dimer inh 30.4, EBNA-1 inh 6.8 and ZTA counter 5.8.
For CC(NC(=O)/C=C/c1ccco1)c1nc2ccccc2n1Cc1cccc(Cl)c1 (stereo unspecified) the results were HCV NS3 hel inh 36.3*, EBV gp42 block -5.6, MEX-5 binding 2.1, core dimer inh 11.6, EBNA-1 inh 12.3, ZTA counter 10.6, NS3 helicase cf -9.8 and FID counter trip -12.3.
Screening O=[N+]([O-])c1ccc(CNCc2cc(Cl)ccc2O)cc1 returned core dimer inh -4.1, EBNA-1 inh 2.6 and ZTA counter 3.2.
For O=C1NN(c2ccccc2)C(=O)/C1=C/c1ccc(-c2ccc(C(=O)O)cc2)o1 the results were HCV NS3 hel inh 0.5, MEX-5 binding -18.1, core dimer inh -6.8, EBNA-1 inh 0.1 and ZTA counter 4.4.
For COC(=O)C(C)Oc1ccc2c(c1)O/C(=C\c1ccco1)C2=O (stereo unspecified) the results were HCV NS3 hel inh 32.8, MEX-5 binding 0.5, core dimer inh 16.8, EBNA-1 inh 16.1 and ZTA counter 5.2.
Screening O=C(COC(=O)COc1ccc(Br)cc1)NCc1ccccc1 returned ZTA counter 4.6.
Screening Cc1cc(-c2csc(NC(=O)c3ccc(=O)[nH]c3)n2)c(C)n1Cc1ccccc1 returned HCV NS3 hel inh 73.9*, EBV gp42 block 8.7, MEX-5 binding 0.7, core dimer inh 55.0*, EBNA-1 inh -4.5, ZTA counter 7.3, NS3 helicase cf 21.4 and FID counter trip 3.8.
CCc1ccc(C(=O)C(C)OC(=O)C2COc3ccccc3O2)cc1 (stereo unspecified) was read as HCV NS3 hel inh 45.2*, EBV gp42 block -5.5, MEX-5 binding 1.4, core dimer inh 1.8, EBNA-1 inh 3.8, ZTA counter -1.0, NS3 helicase cf 4.9 and FID counter trip -18.1.
For S=c1nc(COc2ccccc2)[nH]c2ccccc12 the results were HCV NS3 hel inh 42.1*, MEX-5 binding -0.7, core dimer inh 31.1, EBNA-1 inh -34.9, ZTA counter 8.9, NS3 helicase cf -12.4 and FID counter trip 2.9.
Screening O=C1NC(=Nc2ccccc2)S/C1=C\C=C\c1ccco1 returned HCV NS3 hel inh 43.8*, EBV gp42 block -16.7, MEX-5 binding -3.0, core dimer inh 20.8, EBNA-1 inh 15.4, ZTA counter 19.6, NS3 helicase cf 3.0 and FID counter trip -1.6.
Screening O=C(c1cccc(F)c1)N1CCN(S(=O)(=O)Cc2ccccc2)CC1 returned HCV NS3 hel inh -13.1, EBV gp42 block -13.2, MEX-5 binding 0.6, core dimer inh 1.8, EBNA-1 inh -4.8 and ZTA counter -14.6.
COc1ccc(CCn2c(C)cc(C(=O)CN3C(=O)C(=O)N(Cc4ccco4)C3=O)c2C)cc1 was read as ZTA counter 3.6.
COC(=O)[C@H](Cc1ccccc1)NC(=O)Cn1ccc(NC(=O)OCc2ccccc2)nc1=O was read as ZTA counter -11.6.
For C=CCn1c(NCc2ccco2)nc2ccccc21 the results were HCV NS3 hel inh -2.4 and MEX-5 binding 3.5.
Cc1cccc(N=C2NC(=O)/C(=C/c3cccn3C)S2)c1C was read as HCV NS3 hel inh 18.1, EBV gp42 block -42.0, MEX-5 binding 5.0, core dimer inh 0.9, EBNA-1 inh 2.3 and ZTA counter 10.6.
Screening CC(=O)NC(c1ccc(Cl)cc1Cl)c1ccc2cccnc2c1O (stereo unspecified) returned HCV NS3 hel inh 36.2*, MEX-5 binding 2.5, NS3 helicase cf 12.9 and FID counter trip -16.0.
CC(=O)C1=C(O)C(=O)N(c2ccc(Br)cc2)C1c1cccc(F)c1 (stereo unspecified) was read as HCV NS3 hel inh 36.9*, MEX-5 binding -3.7, core dimer inh 1.1, EBNA-1 inh 7.3, ZTA counter 2.5, NS3 helicase cf 31.4 and FID counter trip 3.9.
CCCNC(=S)N1CCN(Cc2ccc3c(c2)OCO3)CC1 was read as HCV NS3 hel inh 54.8*, EBV gp42 block 9.9, MEX-5 binding -2.1, core dimer inh -5.9, EBNA-1 inh -3.2, ZTA counter -9.0, NS3 helicase cf -5.6 and FID counter trip 11.2.
Screening CCOC(=O)c1c(-c2ccccc2)oc2ccc(OCC(=O)NNC(=O)CCC(=O)O)cc12 returned HCV NS3 hel inh 41.4*, MEX-5 binding -20.7, NS3 helicase cf 9.3 and FID counter trip -17.5.
For O=C(O)CC(C(=O)O)N1C(=O)/C(=C/C=C/c2ccco2)SC1=S (stereo unspecified) the results were HCV NS3 hel inh 73.7*, EBV gp42 block -11.3, MEX-5 binding -65.6*, core dimer inh -12.1, EBNA-1 inh 36.5*, ZTA counter 91.9*, NS3 helicase cf 87.0* and FID counter trip -2.7.
`CCS(=O)(=O)N1Cc2ccccc2CC1C(=O)Nc1nnc(SCc2c(Cl)cccc2Cl)s1` (stereo unspecified) gave HCV NS3 hel inh -2.2, EBV gp42 block -38.4, MEX-5 binding 3.0, core dimer inh 21.2, EBNA-1 inh 2.5 and ZTA counter 0.9.
O=C(Nc1cc(-c2ccccc2)sc1C(=O)O)c1cccc(F)c1 was read as HCV NS3 hel inh 38.7*, MEX-5 binding -0.3, NS3 helicase cf 45.6* and FID counter trip 18.4.
`S=C(Nc1ccc2nc(-c3ccccn3)c(-c3ccccn3)nc2c1)N1CCCCCC1` gave HCV NS3 hel inh -7.5, EBV gp42 block 6.6, MEX-5 binding -17.1, core dimer inh -22.6, EBNA-1 inh -11.8 and ZTA counter -4.0.

Screening data from PubChem.
